The values below come from ChEMBL document CHEMBL3734683, “Synthesis and pharmacological screening of a large library of 1,3,4-thiadiazolines as innovative therapeutic tools for the treatment of prostate cancer and melanoma” (2015).

The test system of test [1] is PC-3. Nature of the test: Antiproliferative activity against human PC3 cells assessed as reduction in cell viability at 0.5 to 100 uM after 72 hrs by MTT assay. It is filed as functional, cell-based. The procedure, abridged: (§1)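 Cells plated, compound added after 24 h (DMSO dilution into culture medium), in triplicate; after 72 h, MTT added for 4 h. Controls were cells in medium alone; blanks were medium-only wells. Viability expressed as percent of viable cells versus control, mean of at least three independent assays.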

Test [2] can be described thus: Cytotoxicity against human PC3 cells assessed as cell viability at 5 uM after 72 hrs by tryphan blue staining based microscopy (reference value: 95 to 98 %). To be noted: PC-3, 72 h, read-out: Activity. Type of test: functional.
Test [3] concerns SK-MEL-5. Description: Reduction in cyclin D1 protein level in human SK-MEL-5 cells at 5 uM after 24 hrs by RT-PCR analysis relative to control. It is filed as functional, cell-based.
The test system of test [4] is SK-MEL-28. Description: Cell cycle arrest in human SK-MEL-28 cells assessed as accumulation at G2/M phase at 5 uM after 24 hrs by propidium iodide staining-based FACS analysis. Type of test: functional. In general terms: In flow cytometry, cells or beads pass a laser one at a time.
For test [5], the system named is SK-MEL-5. Nature of the test: Cell cycle arrest in human SK-MEL-5 cells assessed as accumulation of cells with 4N DNA at 5 uM after 96 hrs by propidium iodide staining-based FACS analysis. It is filed as functional.
Test [6] deals with SK-MEL-5. Nature of the test: Cell cycle arrest in human SK-MEL-5 cells assessed as accumulation at G2/M phase at 5 uM after 24 hrs by propidium iodide staining-based FACS analysis. Type of test: functional.
Test [7] has as its system SK-MEL-28. Description: Antiproliferative activity against human SK-MEL-28 cells assessed as reduction in cell viability at 5 to 50 uM after 72 hrs by MTT assay. Type of test: functional, cell-based. In outline:
as §1

Test [8] can be described thus: Cell cycle arrest in human PC3 cells assessed as accumulation of cells with 4N DNA at 5 uM after 96 hrs by propidium iodide staining-based FACS analysis. Type of test: functional. To be noted: PC-3.
The subject of test [9] is PC-3. Description: Reduction in cyclin D1 protein level in human PC3 cells at 5 uM after 24 hrs by RT-PCR analysis relative to control. Type of test: functional, cell-based.
Test [10] deals with SK-MEL-28. Nature of the test: Reduction in cyclin D1 mRNA expression in human SK-MEL-28 cells at 5 uM after 24 hrs by RT-PCR analysis relative to control.
Test [11] can be described thus: Cell cycle arrest in human PC3 cells assessed as accumulation at G2/M phase at 5 uM after 24 hrs by propidium iodide staining-based FACS analysis. Type of test: functional. To be noted: PC-3.
Test [12] has as its system SK-MEL-28. Nature of the test: Cell cycle arrest in human SK-MEL-28 cells assessed as accumulation of cells with 4N DNA at 5 uM after 96 hrs by propidium iodide staining-based FACS analysis. Type of test: functional.
For test [13], the system named is SK-MEL-5. Nature of the test: Antiproliferative activity against human SK-MEL-5 cells assessed as reduction in cell viability at 5 to 50 uM after 72 hrs by MTT assay. Type of test: functional, cell-based. The procedure, abridged:
as §1
A general note: Tetrazolium assays rely on reduction of a dye to a coloured formazan, in cell work by metabolically active cells.

Test [14] can be described thus: Cytotoxicity against human PC3 cells assessed as cell viability at 100 nM after 72 hrs by tryphan blue staining-based microscopy (reference value: 95 to 98 %). It is filed as functional. As to conditions: PC-3, 72 h, read-out: Activity.

The source made the active and inactive calls. No cut-off for these calls is given here.

As to `CCCCC1(CC)SC(NC(=O)CC)=NN1C(=O)CC` (stereo not given), the outcome in [1] was Active.
Consider `CC(=O)NC1=NN(C(C)=O)C(C)(c2ccccc2)S1` (stereo not given), for which, in test [2], the viability at 5 µM amounted to 25%. Further, the result in [3], in test [4], in test [5], in test [6], in test [7] and in [1] was Active. Besides, the result in [8], in test [9], in test [10], in test [11], in test [12] and in test [13] was Active.
Take `CC(=O)NC1=NN(C(C)=O)C(C)(c2cc(F)ccc2F)S1` (stereo not given): the result in [1] was Active.
Regarding `C=CCCC1(C)SC(NC(=O)CC)=NN1C(=O)CC` (stereo not given), the result in [7] and in [13] was Active.
Take `CC(=O)NC1=NN(C(C)=O)C(C)(c2cccnc2)S1` (stereo not given): the outcome in [7] and in test [13] was Active.
With `CC1(c2ccccc2)SC(NC(=O)C(Cl)Cl)=NN1C(=O)C(Cl)Cl` (stereo not given), the result in test [7], in test [1] and in test [13] was Active.
For `CCC1(c2ccccc2)SC(NC(C)=O)=NN1C(C)=O` (stereo not given), the viability at 5 µM in test [2] stood at 18%. In addition, the outcome in test [3], in [4], in test [5], in test [6], in test [7] and in [1] was Active. Also, the result in test [8], in test [9], in test [10], in test [11], in [12] and in [13] was Active.
Regarding `CC(=O)NC1=NN(C(C)=O)C(C)(c2ccccn2)S1` (stereo not given), the result in test [1] was Active.
The same measure, in the same setting: next, `CC(=O)NC1=NN(C(C)=O)C(C)(c2cccs2)S1` (stereo not given): “Active”.
Still for that read-out and setting: to `CC(=O)NC1=NN(C(C)=O)C(C)(c2ccc(OC(C)=O)cc2)S1` (stereo not given) belongs “Active”.
In the case of `CC(=O)O[C@@]12CO[C@@H]1C[C@H](O)[C@@]1(C)C(=O)[C@H](O)C3=C(C)[C@@H](OC(=O)[C@H](O)[C@@H](NC(=O)OC(C)(C)C)c4ccccc4)C[C@@](O)([C@@H](OC(=O)c4ccccc4)[C@H]21)C3(C)C` [DOCETAXEL ANHYDROUS], the viability at 0.1 µM in test [14] amounted to 32%.
Take `CCC(=O)NC1=NN(C(=O)CC)C(CC)(c2ccccc2)S1` (stereo not given): the outcome in [1] was Active.
